In ChEMBL document CHEMBL1157051, “New dioxazole derivatives: Synthesis and effects on the growth of Entamoeba histolytica and Giardia intestinalis” (Eur J Med Chem, 2010):
pIC50: −log10 of the molar value. ≈ marks a conversion by molar mass, not a printed value.

Experiments:
[1] = system: Entamoeba histolytica; test: Antiamoebic activity against Entamoeba histolytica HM-1:IMSS trophozoites after 72 hrs by microdilution technique; type: functional, organism-based
How it was run: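 HM1:IMSS trophozoites in TYIS-33 medium, detached by chilling on ice; 1.7 × 10⁴ organisms/well. Samples in DMSO (final ≤0.1%), diluted in medium. Plates gassed with nitrogen 10 min, incubated 37 °C for 72 h. Washed in warm 0.9% NaCl, methanol-fixed, eosin-stained, dye released with 0.1 N NaOH, OD 490 nm. IC50 from linear regression of % inhibition vs log dose; triplicate.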

[2] = system: Giardia intestinalis; test: Antigiardial activity against Giardia intestinalis Thai trophozoites after 24 hrs by inverted microscopic analysis; type: functional; conditions: Giardia duodenalis
[3] = system: Vero; test: Cytotoxicity against african green monkey Vero cells after 72 hrs by SRB assay; type: cell-based; conditions: Chlorocebus sabaeus
How it was run: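 Vero (ATCC CCL-81) at 10⁵ cells/mL in Eagle's MEM with heat-inactivated FBS and 1 mM sodium pyruvate. Samples at maximum final concentration […]; 0.05% DMSO negative control. 72 h at 37 °C, 5% CO₂. Viability by sulphorhodamine B assay; cytotoxic defined as IC50 below the 180 cutoff.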

[4] = Safety index, ratio of IC50 for african green monkey Vero cells to IC50 for Entamoeba histolytica HM-1:IMSS; type: toxicity, cell-based; conditions: read-out: Ratio IC50

O=[N+]([O-])c1ccc(C2=NOC(c3ccccc3O)O2)s1 (stereo not given)
pIC50 [1]: 5.58 | MIC [2]: 5.33 µM (≈ 1.56 µg/mL) | pIC50 [3]: > 3.74

COc1ccc(C2ON=C(c3ccc([N+](=O)[O-])s3)O2)cc1 (stereo not given)
pIC50 [1]: 5.80 | MIC [2]: 20.4 µM (≈ 6.25 µg/mL) | pIC50 [3]: > 3.74

Cc1ccc(C2=NOC(c3ccccc3)O2)cc1 (stereo not given)
pIC50 [1]: 5.11 | MIC [2]: > 1500 µM

Cc1ccc(C2=NOC(c3ccccc3O)O2)cc1 (stereo not given)
pIC50 [1]: 5.06 | MIC [2]: > 1500 µM

CC1(c2ccc(Cl)cc2)ON=C(c2ccc([N+](=O)[O-])s2)O1 (stereo not given)
pIC50 [1]: 5.21 | MIC [2]: 4.55 µM (≈ 1.48 µg/mL) | pIC50 [3]: > 3.74

Cc1ccc(C2=NOC(C)(c3ccc(Cl)cc3)O2)cc1 (stereo not given)
pIC50 [1]: 5.14 | MIC [2]: > 1500 µM

COc1ccc(C2ON=C(c3ccc(C)cc3)O2)cc1 (stereo not given)
pIC50 [1]: 5.74 | MIC [2]: > 1500 µM | pIC50 [3]: < 3.74 | selectivity ratio [4]: > 100

Cc1ncc([N+](=O)[O-])n1CCO [METRONIDAZOLE]
MIC [2]: 14.6 µM (≈ 2.5 µg/mL)

O=[N+]([O-])c1ccc(C2=NOC(c3ccccc3)O2)s1 (stereo not given)
pIC50 [1]: 5.00 | MIC [2]: 5.65 µM (≈ 1.56 µg/mL) | pIC50 [3]: > 3.74

CC1(c2ccccc2)ON=C(c2ccc([N+](=O)[O-])s2)O1 (stereo not given)
pIC50 [1]: 5.42 | MIC [2]: 10.8 µM (≈ 3.13 µg/mL) | pIC50 [3]: > 3.74

Cc1ccc(C2=NOC(C)(c3ccccc3)O2)cc1 (stereo not given)
pIC50 [1]: 5.74 | MIC [2]: > 1500 µM | pIC50 [3]: < 3.74 | selectivity ratio [4]: > 100
